# High-throughput results: PubChem BioAssay, Broad Institute
# Sampled rows, rich in hits. Any-hit rate of the full collection: about 1.7%.
# CAL PDZ FP-1: inhibitors of human CAL PDZ peptide binding; purified CAL PDZ, TMR-peptide fluorescence polarization, 1 h; inhibition, % at 20 µM; Q9HD26; actives 0.02% (n = 330,000);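 active = highest replicate inhibition of at least 40%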;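 note: plate controls were DMSO neutral control wells for no effect and unlabeled competitor peptide control wells for full effect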
#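 System: tagged CAL PDZ domain. Schedule: 1 h room-temperature incubation prior to read. Signal: fluorescence polarization (mP). Measure: percent inhibition from loss of millipolarization.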
# F508del corr: correctors of CFTR F508del function in bronchial epithelial cells; activity (quench increase), % at 7.58 µM; CFBE cells, YFP halide quenching; stimulated with forskolin plus potentiator P3; % fluorescence drop versus neutral controls; actives 0.36% (n = 350,000);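 active = mean added fluorescence quench of at least 8% versus neutral control, with both replicates also reaching 8%; inconclusive = only one of the mean or replicate conditions met; inactive = mean below 8% and not both replicates reaching 8%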;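 note: cells transiently co-express mutant CFTR-F508del with the halide-sensitive YFP; corrector assay measuring rescue of mutant channel to the surface after 24 h compound exposure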
# miR122 inh: miR-122 inhibition in Huh7 cells; activation (reporter increase), % at 12.5 µM; Huh7 miR-122 Renilla luciferase sensor, 48 h; neutral wells = 0, positive control = 100; actives 0.3% (n = 340,000);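 active = mean replicate activation score at least 90 and every replicate individually at or above 90; inconclusive = only one of the two criteria met; inactive = neither criterion met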;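 note: higher luciferase means less miR-122 activity so hits act as miR-122 inhibitors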
# CAL PDZ FP-2: inhibitors of human CAL PDZ peptide binding | AID 602252 | purified CAL PDZ, TMR-peptide fluorescence polarization, 1 h | inhibition, % at 24.9 µM | actives 0.92% (n = 300,000);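 active = mean inhibition of at least 30% with at least half of replicates also reaching 30%; inconclusive = no clear call, values can overlap the other calls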;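 note: 0% = DMSO neutral control and 100% = excess unlabeled competitor peptide PRC23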
# PGC1a acetyl inh: PGC1a acetylation modulation, inhibitor mode | U2OS PGC1a acetylation, AlphaScreen anti-acetyl-lysine; with virally co-expressed GCN5 acetyltransferase | inhibition, % at 15.6 µM | actives 0.17% (n = 350,000);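 active = every replicate shows inhibition of at least 40%; inconclusive = mean inhibition at least 40% but some replicate below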;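 note: 0% = neutral control wells and 100% = positive control wells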
# ARNT TACC3 PPI: ARNT/TACC3 interaction disruption | Q9Y6A5 | AlphaScreen His-ARNT PAS-B/GST-TACC3 binding, luminescence; TACC3 fragment carries E629A point mutation | inhibition, % at 9.99 µM | actives 0.66% (n = 390,000);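 active = mean inhibition of replicates at least 50% and at least half of replicates each reaching 50%; inconclusive = half or more replicates reach 50% but mean below 50%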;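 note: 0% = complete ARNT plus TACC3 wells and 100% = ARNT alone without TACC3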
# ARNT Alpha ctr: counter-screen for ARNT/TACC3 inhibitors: AlphaScreen artifacts; shares compounds with ARNT TACC3 PPI; His-ARNT PASB-GST AlphaScreen artifact counter-screen, luminescence; AC50, µM (series often up to 68 µM), without a hit: top-dose activity change, negative = signal decrease; actives 50% (n = 1,200);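 active = every separate test run was called active for a drop in luminescence, with AC50 within twice the top valid dose, actives reach about 71 µM in these data; inconclusive = the separate test runs disagree in their calls; inactive = all runs inactive, including signal change in the wrong direction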
# C2C12 COX5a inh: inhibitors of PGC-1a target COX5a expression in C2C12 myotubes. shares compounds with PGC1a acetyl inh. C2C12 myotubes PGC-1a adenovirus, COX5a qPCR. maximal activity, %. 45 tested, under 10 active. AID 743461;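 active = fitted dose curve reaching 40% activity at or below the highest valid dose tested; inconclusive = flat fit between 30% and 70%, or an unusable fit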
# AID743468: change in PGC-1a target gene PDK4 expression, dose response, C2C12 myotubes, RT-qPCR, cherry-pick | shares compounds with PGC1a acetyl inh | PGC-1a adenovirus, PDK4 mRNA qPCR | PDK4 expression increase, % at 19.5 µM | 45 tested, under 10 active | AID 743468;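 active = fitted curve reaching a 40% PDK4 expression rise at or below the top valid tested dose; inconclusive = no clear call, values can overlap the other calls; inactive = the rest, including shifts the wrong way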
# Active calls of the source: *; ? = inconclusive; nt = not tested or not shown; ! = a repeat was not active; [ ] = dose if it differs, or a comment.
SMILES,CAL PDZ FP-1,F508del corr,miR122 inh,CAL PDZ FP-2,PGC1a acetyl inh,ARNT TACC3 PPI,C2C12 COX5a inh,AID743468,others
Cc1cc(C)cc(OC(=O)CS(=O)c2ccc(C(F)(F)F)cc2[N+](=O)[O-])c1 (stereo not given),0,nt,-13,0,-64,-6,-29,-15,
CC(=O)N(C)C[C@@H]1Oc2ncc(-c3ccc(F)cc3)cc2C(=O)N([C@H](C)CO)C[C@H]1C,nt,2,-4[16.7 µM],nt,6,3,nt,nt,
CCOc1ccccc1NC(=O)CN(c1ccc(OC)cc1)S(=O)(=O)c1c(C)[nH]c(=O)[nH]c1=O,-3,2,-5,-3,11,55*,nt,nt,ARNT Alpha ctr=29µM*
Cc1ccc(-c2nc(NC(=O)c3nn(C)cc3[N+](=O)[O-])sc2C)cc1,0,-8,-8,nt,96*,-5,-25,4[6.8 µM],
O=C(CCCC(=O)N/N=C\c1ccccn1)N/N=C\c1ccccn1,-2,nt,nt,0,nt,15,nt,nt,
O=C(Nc1ccc2c(c1)[C@H]1C[C@H](CC(=O)N3CCc4ccccc4C3)O[C@@H](CO)[C@H]1O2)C1CCOCC1,nt,5,-3[16.7 µM],nt,-1,-5,nt,nt,
O=C(O)C[C@@H]1C=C[C@H](NC(=O)c2ccncc2)[C@@H](CO)O1,nt,0,10[16.7 µM],nt,-7,2,nt,nt,
O=C(Nc1cn2ccccc2n1)c1cc(-c2ccccc2)on1,nt,nt,nt,nt,nt,nt,nt,nt,ARNT Alpha ctr=-7%[38 µM]
O=C(NN=C1CCCC1)c1ccc(O)cc1O,0,1,-7,-1,-6,48*,nt,nt,ARNT Alpha ctr=-6%
Cc1ccc(-c2ccc(C3[C@@H]4CN(C(=O)Nc5ccc(C(F)(F)F)cc5)C[C@H]3N4)cc2)cc1 (stereo not given in full),nt,-6,nt,nt,70*!,nt,-32,-15,
O=C(NNC(=O)c1cccs1)c1ccc(Cl)cc1,-1,-2,nt,-2,nt,-1,nt,nt,
CCOC(=O)c1c2c(n(C)c1C)C(=O)C(=O)c1ccc(Br)cc1-2,-1,nt,-10,-1,-83,2,-37,-31[6.8 µM],
C[C@@H]1CCCCO[C@@H](CN(C)S(=O)(=O)c2ccccc2)[C@H](C)CN([C@@H](C)CO)C(=O)c2cc(NS(=O)(=O)c3cccs3)ccc2O1,nt,0,-10[16.7 µM],nt,-3,3,nt,nt,
CN(Cc1cnc2nc(N)nc(N)c2n1)c1ccc(C(=O)NC(CCC(=O)O)C(=O)O)cc1 (stereo not given),0,-5,-2,-2,3,15*,nt,nt,ARNT Alpha ctr=-23%
CO[C@H]1CN(C)C(=O)c2cc(NC(=O)C3CC3)ccc2OC[C@@H](C)N(C(=O)CN2CCOCC2)C[C@@H]1C,nt,-1,nt,nt,9,0,nt,nt,
Cc1ccsc1/C=N/n1c(-c2ccccc2)n[nH]c1=S,0,-3,nt,-3,nt,39,nt,nt,
Cn1nnnc1SCC(=O)NCc1cccc(C(=O)O)c1,-1,nt,-3,-2,?,-6,-26,-6,
C[C@H](CO)N1C[C@H](C)[C@@H](CN(C)Cc2cccnc2)Oc2cc(C#CC3CCCCC3)ccc2S1(=O)=O,nt,0,20[16.7 µM],nt,?,9,39,2,
CC(C)CC(NC(=O)c1ccc(C#CC(C)(C)O)s1)C(=O)O (stereo not given),0,1,nt,-3,2,0,nt,nt,
O=C(Nc1ccc(N2CCN(Cc3ccccc3F)CC2)cc1)c1ccc([N+](=O)[O-])o1,-2,-1,nt,-4,73*,2,-40,15,
CCC(=O)Nc1ccc2c(c1)C(=O)N(C)C[C@@H](OC)[C@@H](C)CN(C(=O)NC(C)C)[C@H](C)CO2,nt,-2,-1[16.7 µM],nt,-2,-10,nt,nt,
O=C(NCC1CCCCC1)[C@@H]1[C@@H](CO)[C@@H]2Cn3c(ccc(C4=CCCC4)c3=O)[C@H]1N2,nt,-1,-2[16.7 µM],nt,nt,9,nt,nt,
Cc1ccc(S(=O)(=O)N(C)C[C@H]2Oc3cc(C#Cc4ccncc4)ccc3S(=O)(=O)N([C@H](C)CO)C[C@H]2C)cc1,nt,-1,-13[16.7 µM],nt,44*,1,23,-8,
CCCN(CC)c1ncnc2[nH]ncc12,1,1,8,nt,?,-7,15,62*,
Cc1cccc(NC(=O)NC2CCCCCCC2)c1C,-2,2,4,3,2,-4,nt,nt,
SMILES,CAL PDZ FP-1,F508del corr,miR122 inh,CAL PDZ FP-2,PGC1a acetyl inh,ARNT TACC3 PPI,C2C12 COX5a inh,AID743468,others
COC(=O)c1nn(-c2ccccc2)ccc1=O,0,nt,4,-2,44*,-6,-33,-11,
C[C@@H]1CCCCO[C@H](CN(C)C(=O)CCC(F)(F)F)[C@H](C)CN([C@H](C)CO)C(=O)c2cc(NC(=O)CCC(F)(F)F)ccc2O1,nt,0,3[16.7 µM],nt,7,2,nt,nt,
COc1ccc(S(=O)(=O)N(C)C[C@H]2Oc3ccc(NS(=O)(=O)c4ccc(F)cc4)cc3CC(=O)N([C@H](C)CO)C[C@@H]2C)cc1,nt,2,1[16.7 µM],nt,0,nt,nt,nt,
O=C(Nc1cccc(F)c1)N1CC(=O)N2[C@@H](CO)[C@@H](c3ccc(C#Cc4cccnc4)cc3)[C@@H]2C1,nt,-5,nt,nt,?,nt,-25,49*,
O=c1[nH]c(-c2ccccn2)nc2ccccc12,2,nt,nt,0,nt,64*,nt,nt,ARNT Alpha ctr=-13%
C=CS(=O)(=O)N(Cc1ccccc1Br)[C@H](CO)Cc1ccccc1,-1,-2,-11,-3,?,-6,-24,-29,
NC(=O)CSc1nnc(-c2ccc(O)cc2)n1Cc1ccco1,-1,nt,-5,-6,3,38*,nt,nt,ARNT Alpha ctr=28µM*
CCN(CCn1cccn1)C(=O)c1cc(COc2ccccc2SC)on1,-1,0,-5,-4,1,0,nt,nt,
O=C(CSc1nnc(CNC(=O)c2cccs2)o1)Nc1ccccc1,-1,0,nt,-4,nt,nt,nt,nt,
